Converted amounts (≈) assume the structure as drawn. The source made the active and inactive calls. The rule behind the calls is not given here.
Columns and labels:
Acinetobacter baumannii [1] = experiment: Antimicrobial activity against carbapenem-intermediate or resistant Acinetobacter baumannii assessed as percent susceptible isolates; format: functional
Acinetobacter baumannii [2] = experiment: Antimicrobial activity against carbapenem-intermediate or resistant Acinetobacter baumannii isolates by agar dilution method; format: functional
Summary of the method: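 Clinical isolates with imipenem or meropenem MIC ≥8 mg/liter were tested by agar dilution on Mueller-Hinton agar supplemented with 25 mg/liter calcium and 12.5 mg/liter magnesium. Inoculum was ~10⁴ CFU per spot from a 0.5 McFarland BHI suspension. Plates were incubated at 35°C for 18–24 h. Growth beyond a single colony or a slight haze counted as growth.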

Acinetobacter baumannii [3] = experiment: Bactericidal activity against carbapenem-resistant Acinetobacter baumannii AA557 by time kill curve analysis; format: functional, organism-based
Summary of the method: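 Time-kill on AA557: mid-log (4 h) inoculum at ~5 × 10⁵ CFU/ml in 10 ml fresh CAMHB with tigecycline at 0.5×, 1×, 2× or 4× MIC, or at the calculated average free steady-state serum level, plus growth control. Sampled at 0, 2, 4, 8, 24 and 48 h and plated in duplicate on sheep-blood TSA (35°C, 18–24 h). Detection limit 40 CFU/ml. Experiments run in duplicate.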

Acinetobacter baumannii [4] = experiment: Antimicrobial activity against carbapenem-intermediate or resistant Acinetobacter baumannii isolates by broth microdilution method; format: functional
Summary of the method: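 Tigecycline MIC by broth microdilution in freshly prepared CAMHB (25 mg/liter calcium, 12.5 mg/liter magnesium). Approximately 5 × 10⁵ CFU/ml was added to serial drug dilutions and incubated in ambient air at 35°C for 18–24 h. Isolates had imipenem or meropenem MIC ≥8 mg/liter.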

Acinetobacter baumannii [5] = experiment: Bactericidal activity against carbapenem-resistant Acinetobacter baumannii AA557 assessed as reduction in colony count at 2 mg/liter after 24 hrs by time kill curve analysis; format: functional, organism-based

Compound	Activity (Acinetobacter baumannii [1])	MIC50 (Acinetobacter baumannii [2])	MIC90 (Acinetobacter baumannii [2])	Activity (Acinetobacter baumannii [3])	MIC50 (Acinetobacter baumannii [4])	MIC90 (Acinetobacter baumannii [4])	log10CFU/ml (Acinetobacter baumannii [5])
NCC[C@H](O)C(=O)N[C@@H]1C[C@H](N)[C@@H](O[C@H]2O[C@H](CN)[C@@H](O)[C@H](O)[C@H]2O)[C@H](O)[C@H]1O[C@H]1O[C@H](CO)[C@@H](O)[C@H](N)[C@H]1O [AMIKACIN]	38%	32 µg/mL (≈ 54.6 µM)	> 32 µg/mL				
O=C(O)c1cn(C2CC2)c2cc(N3CCNCC3)c(F)cc2c1=O [CIPROFLOXACIN]	0%						
C[C@H]1c2cccc(O)c2C(=O)C2=C(O)[C@]3(O)C(=O)C(C(N)=O)=C(O)[C@@H](N(C)C)[C@@H]3[C@@H](O)[C@@H]21.O [DOXYCYCLINE]	56%	2 µg/mL	> 32 µg/mL				
C[C@@H](O)[C@H]1C(=O)N2C(C(=O)O)=C(SCCNC=N)C[C@H]12 [IMIPENEM ANHYDROUS]	20%	4 µg/mL (≈ 13.4 µM)	64 µg/mL (≈ 214 µM)				
C[C@@H](O)[C@H]1C(=O)N2C(C(=O)O)=C(S[C@@H]3CN[C@H](C(=O)N(C)C)C3)[C@H](C)[C@H]12 [MEROPENEM]	4%	16 µg/mL (≈ 41.7 µM)	> 128 µg/mL				
CN(C)c1ccc(O)c2c1C[C@H]1C[C@H]3[C@H](N(C)C)C(O)=C(C(N)=O)C(=O)[C@@]3(O)C(O)=C1C2=O [MINOCYCLINE]	83%	0.5 µg/mL (≈ 1.09 µM)	8 µg/mL (≈ 17.5 µM)				
CO[C@H]1/C=C/O[C@@]2(C)Oc3c(C)c(O)c4c(O)c(c(/C=N/N5CCN(C)CC5)c(O)c4c3C2=O)NC(=O)/C(C)=C\C=C\[C@H](C)[C@H](O)[C@@H](C)[C@@H](O)[C@@H](C)[C@H](OC(C)=O)[C@@H]1C [RIFAMPIN]	inactive	4 µg/mL (≈ 4.86 µM)	8 µg/mL (≈ 9.72 µM)				
CN(C)c1cc(NC(=O)CNC(C)(C)C)c(O)c2c1C[C@H]1C[C@H]3[C@H](N(C)C)C(O)=C(C(N)=O)C(=O)[C@@]3(O)C(O)=C1C2=O [TIGECYCLINE]	95%			Active	1 µg/mL (≈ 1.71 µM)	2 µg/mL (≈ 3.41 µM)	
POLYMYXIN B	100%	1 µg/mL	1 µg/mL				1.6

From ChEMBL document CHEMBL1143837, “In vitro activities of various antimicrobials alone and in combination with tigecycline against carbapenem-intermediate or -resistant Acinetobacter baumannii” (2007)
